The target in one data set is CYP2C9 (Homo sapiens, UniProt P11712). Put plainly: Inhibition of CYP2C9 in human liver microsomes at 10 uM after 20 mins in presence of NADPH by LC-MS/MS analysis. Format: ADME. An outline of the steps:
(§1)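 Percent inhibition of each CYP isoform by test compound at 10 µM, compared with a no-inhibitor control. Run in triplicate.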
Background: Liver microsomes are vesicles of endoplasmic reticulum, rich in cytochrome P450 enzymes.

The target in another data set is T1, CYP1A2 (Homo sapiens, UniProt P05177).
T1 sequence (P05177 whole entry): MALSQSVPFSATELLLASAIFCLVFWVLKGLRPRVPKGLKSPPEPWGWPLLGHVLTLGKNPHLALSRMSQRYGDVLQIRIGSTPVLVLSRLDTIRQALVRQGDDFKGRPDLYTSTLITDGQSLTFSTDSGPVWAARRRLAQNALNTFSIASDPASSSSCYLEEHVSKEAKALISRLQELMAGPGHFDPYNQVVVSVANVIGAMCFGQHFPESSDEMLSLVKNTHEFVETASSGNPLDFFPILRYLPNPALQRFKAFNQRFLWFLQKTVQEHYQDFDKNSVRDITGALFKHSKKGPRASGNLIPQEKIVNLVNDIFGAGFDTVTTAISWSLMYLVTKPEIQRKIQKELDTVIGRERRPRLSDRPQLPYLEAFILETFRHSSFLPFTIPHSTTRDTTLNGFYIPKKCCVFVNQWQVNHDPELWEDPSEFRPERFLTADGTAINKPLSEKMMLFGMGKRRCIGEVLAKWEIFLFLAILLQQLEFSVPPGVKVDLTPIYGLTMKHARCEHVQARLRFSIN
In words: Inhibition of CYP1A2 in human liver microsomes at 10 uM after 20 mins in presence of NADPH by LC-MS/MS analysis. Format: ADME. An outline of the steps:
as §1

The target of a further data set is hERG (KCNH2) (Homo sapiens, UniProt Q12809). In words: Inhibition of human ERG at 10 uM by patch clamp assay relative to control. Summed up:
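hERG current measured by patch clamp with test compound at 10 µM; result given as % inhibition.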

Data set [1] concerns the target T2, Prostaglandin E synthase (Homo sapiens, UniProt O14684).
T2 sequence (O14684 whole entry): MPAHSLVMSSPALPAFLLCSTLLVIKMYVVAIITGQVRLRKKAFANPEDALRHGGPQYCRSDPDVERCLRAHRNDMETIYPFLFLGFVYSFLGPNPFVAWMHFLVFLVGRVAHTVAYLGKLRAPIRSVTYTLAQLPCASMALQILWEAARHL
Put plainly: Inhibition of recombinant human mPGES1 expressed in CHO cells assessed as reduction in PGE2 production using PGH2 as substrate incubated for 10 mins followed by substrate addition measured for 1 min. Format: cell-based.

Another data set concerns the target CYP2C19 (Homo sapiens, UniProt P33261). In words: Inhibition of CYP2C19 in human liver microsomes at 10 uM after 40 mins in presence of NADPH by LC-MS/MS analysis. Format: ADME. An outline of the steps:
as §1

Data set [2] in a line: Metabolic stability in rat liver microsomes assessed as parent compound remaining at 1 uM after 60 mins in presence of NADPH by LC-MS/MS analysis. Format: ADME, microsome. The conditions noted are these: read-out: Stability. Summed up: (§2)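 Compound incubated 60 min at 37 °C with human, rat or guinea pig liver microsomes; percent parent remaining, triplicates.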
The target of the next data set is CYP3A4 (Homo sapiens, UniProt P08684). In words: Inhibition of CYP3A4 in human liver microsomes at 10 uM after 20 mins in presence of NADPH by LC-MS/MS analysis. Format: ADME. An outline of the steps:
as §1

A short description of data set [3]: Metabolic stability in guinea pig liver microsomes assessed as parent compound remaining at 1 uM after 60 mins in presence of NADPH by LC-MS/MS analysis. Format: ADME, Cavia porcellus, microsome. The note with it: read-out: Stability. Summed up:
as §2

Data set [4] deals with T2, Prostaglandin E synthase. In words: Inhibition of mPGES1 in human whole blood assessed as reduction in LPS-induced PGE2 production measured after 20 to 24 hrs.
A short description of data set [5]: Apparent passive permeability of the compound by PAMPA. Format: ADME. An outline of the steps:
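Passive permeability by PAMPA, using a 2% lecithin in dodecane membrane. Run in triplicate.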
Background: The PAMPA barrier holds no transporters, so it reflects passive diffusion.

The nature of data set [6]: Metabolic stability in human liver microsomes assessed as parent compound remaining at 1 uM after 60 mins in presence of NADPH by LC-MS/MS analysis. Format: ADME, microsome. The note with it: read-out: Stability. Summed up:
as §2

For another data set, the target named is CYP2D6 (Homo sapiens, UniProt P10635). In words: (§3) Inhibition of CYP2D6 in human liver microsomes at 10 uM after 20 mins in presence of NADPH by LC-MS/MS analysis. Format: ADME. The conditions noted are these: liver microsomes. An outline of the steps:
as §1

Data set [7] has as its target T2, Prostaglandin E synthase. In words: Inhibition of mPGES1 in human A549 cells assessed as reduction in IL-1beta-induced PGE2 production preincubated for 30 mins followed by incubation with IL-1beta for 16 to 20 hrs measured after 10 mins by HTRF assay. Format: cell-based. For orientation: In TR-FRET formats the signal depends on donor and acceptor labels being close together.

A further data set addresses Cytochrome P450 2D6 (Homo sapiens, UniProt P10635). The description is as §3. Format: ADME. The conditions noted are these: microsomes, 20 min, 10 µM. An outline of the steps:
as §1

Data set [8] in a line: Protein binding in guinea pig plasma at 10 uM after 5 hrs by equilibrium dialysis based LC-MS/MS analysis. Format: ADME, cell-free, Cavia porcellus. The conditions noted are these: read-out: PPB (converted). Summed up:
(§4)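 Equilibrium dialysis at 10 μM compound; result expressed as percent bound.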

Data set [9] can be described thus: Protein binding in human plasma at 10 uM after 5 hrs by equilibrium dialysis based LC-MS/MS analysis. The note with it: read-out: PPB (converted). Format: ADME, cell-free. Summed up:
as §4

For another data set, the system named is Cavia porcellus. In words: Analgesic activity in Dunkin-Hartley guinea pig hyperalgesia pain model assessed as inhibition of LPS-induced hyperalgesia at 10 mg/kg, po administered 2 hrs prior to LPS challenge measured after 4.5 hrs relative to control. Format: functional. An outline of the steps:
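Guinea pigs received compound orally, once daily, at 10, 30 or 100 mg/kg, 2 h before LPS was injected into the plantar surface of the right paw. Saline-injected animals served as the comparison for thermal hyperalgesia. Plasma and brain drug levels taken 7 h after dosing, mean of n = 6–9 per group, from a single experiment.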

SMILES strings stand for the structures. Some results are limits rather than exact numbers.

Here are results for 5 compounds from ChEMBL document CHEMBL4219124, “Alleviating CYP and hERG liabilities by structure optimization of dihydrofuran-fused tricyclic benzo[d]imidazole series - Potent, selective and orally efficacious microsomal prostaglandin E synthase-1 (mPGES-1) inhibitors: Part-2” (Bioorg Med Chem Lett, 2018).

Chain of CYP3A4 (P08684 whole entry): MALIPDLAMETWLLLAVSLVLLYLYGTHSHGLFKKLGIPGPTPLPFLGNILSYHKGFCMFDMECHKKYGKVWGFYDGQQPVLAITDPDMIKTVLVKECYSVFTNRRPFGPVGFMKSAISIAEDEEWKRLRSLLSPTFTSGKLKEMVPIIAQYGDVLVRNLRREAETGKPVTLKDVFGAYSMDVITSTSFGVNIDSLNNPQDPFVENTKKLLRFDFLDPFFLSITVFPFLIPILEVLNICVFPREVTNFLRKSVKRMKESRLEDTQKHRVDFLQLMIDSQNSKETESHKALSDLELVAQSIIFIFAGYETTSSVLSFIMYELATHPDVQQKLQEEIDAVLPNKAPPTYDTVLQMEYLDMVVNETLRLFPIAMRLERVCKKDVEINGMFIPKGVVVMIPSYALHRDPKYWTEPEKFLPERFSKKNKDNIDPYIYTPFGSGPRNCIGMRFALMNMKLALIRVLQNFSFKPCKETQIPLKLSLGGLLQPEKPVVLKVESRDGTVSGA
Chain of CYP2C19 (P33261 whole entry): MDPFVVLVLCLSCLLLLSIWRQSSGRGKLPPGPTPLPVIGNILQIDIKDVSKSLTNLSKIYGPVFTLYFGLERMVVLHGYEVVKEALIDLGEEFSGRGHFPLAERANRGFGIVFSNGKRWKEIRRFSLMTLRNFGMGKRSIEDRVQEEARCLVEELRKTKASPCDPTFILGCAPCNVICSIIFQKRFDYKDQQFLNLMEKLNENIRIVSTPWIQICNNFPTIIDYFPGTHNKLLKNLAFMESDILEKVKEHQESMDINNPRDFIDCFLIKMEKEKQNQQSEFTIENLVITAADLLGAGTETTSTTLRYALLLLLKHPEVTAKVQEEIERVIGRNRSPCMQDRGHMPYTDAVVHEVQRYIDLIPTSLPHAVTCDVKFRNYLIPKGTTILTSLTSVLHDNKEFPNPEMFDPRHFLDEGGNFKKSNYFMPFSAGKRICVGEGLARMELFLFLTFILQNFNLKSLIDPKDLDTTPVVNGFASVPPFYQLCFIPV
Chain of CYP2C9 (P11712 whole entry, canonical isoform): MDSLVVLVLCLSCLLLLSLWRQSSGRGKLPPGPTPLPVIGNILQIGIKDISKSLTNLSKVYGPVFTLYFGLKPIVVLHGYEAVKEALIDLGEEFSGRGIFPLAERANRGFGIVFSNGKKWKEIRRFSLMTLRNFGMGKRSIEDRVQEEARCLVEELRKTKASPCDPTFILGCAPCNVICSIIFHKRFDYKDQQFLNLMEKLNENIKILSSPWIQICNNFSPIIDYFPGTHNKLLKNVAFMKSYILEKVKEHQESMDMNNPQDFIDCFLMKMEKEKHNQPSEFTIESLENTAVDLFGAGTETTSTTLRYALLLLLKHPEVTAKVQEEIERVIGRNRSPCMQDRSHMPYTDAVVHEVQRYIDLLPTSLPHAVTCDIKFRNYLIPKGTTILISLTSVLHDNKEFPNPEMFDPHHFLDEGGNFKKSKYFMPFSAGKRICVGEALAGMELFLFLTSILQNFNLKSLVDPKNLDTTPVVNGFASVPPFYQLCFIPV
Chain of CYP2D6 (P10635 whole entry): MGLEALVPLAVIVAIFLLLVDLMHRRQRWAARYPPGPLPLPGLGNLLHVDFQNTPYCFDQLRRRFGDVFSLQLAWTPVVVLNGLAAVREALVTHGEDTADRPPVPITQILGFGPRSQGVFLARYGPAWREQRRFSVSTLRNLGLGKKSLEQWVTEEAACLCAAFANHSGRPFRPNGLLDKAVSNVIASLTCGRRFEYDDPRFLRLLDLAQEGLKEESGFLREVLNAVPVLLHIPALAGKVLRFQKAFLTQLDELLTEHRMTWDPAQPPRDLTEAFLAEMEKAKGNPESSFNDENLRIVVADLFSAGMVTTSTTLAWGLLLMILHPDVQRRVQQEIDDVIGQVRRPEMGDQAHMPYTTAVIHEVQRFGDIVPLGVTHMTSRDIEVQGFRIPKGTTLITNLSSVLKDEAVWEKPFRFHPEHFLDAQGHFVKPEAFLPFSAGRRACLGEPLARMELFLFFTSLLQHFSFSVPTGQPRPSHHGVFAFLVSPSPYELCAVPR
Chain of Cytochrome P450 2D6 (P10635 whole entry): as above
Chain of hERG (KCNH2) (Q12809 whole entry): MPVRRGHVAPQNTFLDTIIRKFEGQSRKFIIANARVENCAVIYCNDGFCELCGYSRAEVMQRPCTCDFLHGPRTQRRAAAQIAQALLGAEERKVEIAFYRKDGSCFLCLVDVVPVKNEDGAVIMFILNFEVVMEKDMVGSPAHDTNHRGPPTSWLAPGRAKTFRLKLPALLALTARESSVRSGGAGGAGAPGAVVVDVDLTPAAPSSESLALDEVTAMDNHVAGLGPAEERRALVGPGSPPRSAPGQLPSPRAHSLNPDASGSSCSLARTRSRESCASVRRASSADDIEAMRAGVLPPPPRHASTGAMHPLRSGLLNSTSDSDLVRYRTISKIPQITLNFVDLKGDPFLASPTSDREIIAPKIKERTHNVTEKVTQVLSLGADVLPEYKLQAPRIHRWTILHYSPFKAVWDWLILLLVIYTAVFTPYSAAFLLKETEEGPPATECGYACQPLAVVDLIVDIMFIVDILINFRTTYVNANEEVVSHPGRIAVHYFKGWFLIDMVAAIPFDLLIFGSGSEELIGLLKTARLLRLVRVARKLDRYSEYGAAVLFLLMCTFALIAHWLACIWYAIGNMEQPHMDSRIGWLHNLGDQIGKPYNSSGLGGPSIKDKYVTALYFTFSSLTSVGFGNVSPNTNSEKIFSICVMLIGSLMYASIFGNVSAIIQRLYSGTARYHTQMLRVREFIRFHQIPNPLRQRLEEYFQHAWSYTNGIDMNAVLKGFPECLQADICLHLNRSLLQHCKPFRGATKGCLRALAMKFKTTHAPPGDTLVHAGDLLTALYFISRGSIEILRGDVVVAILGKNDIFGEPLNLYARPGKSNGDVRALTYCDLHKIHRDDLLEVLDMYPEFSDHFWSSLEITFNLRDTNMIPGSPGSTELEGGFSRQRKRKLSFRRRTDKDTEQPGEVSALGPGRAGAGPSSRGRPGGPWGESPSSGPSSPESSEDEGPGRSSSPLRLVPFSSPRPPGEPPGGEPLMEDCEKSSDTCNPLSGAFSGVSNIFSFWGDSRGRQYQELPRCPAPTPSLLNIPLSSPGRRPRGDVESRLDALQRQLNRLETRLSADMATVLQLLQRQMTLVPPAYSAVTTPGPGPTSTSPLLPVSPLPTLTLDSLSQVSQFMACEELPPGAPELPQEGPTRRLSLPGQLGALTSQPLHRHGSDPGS

As for `Cc1cc(C(F)(F)F)ccc1NC(=O)c1cc2nc(Nc3c(F)cccc3Cl)[nH]c2c2c1OC(C)(C)C2`, the inhibition at 20 min, 10 µM at CYP2C9 was determined as 1%; at CYP1A2 it was 26%; on CYP3A4 it was 20%; at CYP2D6, 16%. The same compound came in with an inhibition at 10 µM on hERG (KCNH2) of 16.2%. Moreover, the figures for the IC50 on Prostaglandin E synthase [1], at Prostaglandin E synthase [4] and on Prostaglandin E synthase [7] were 6.1 nM, 270 nM and 6 nM, respectively. On CYP2C19, the inhibition at 40 min, 10 µM was 38%. For the same compound, the remaining at 1 h, 1 µM came out at 91% in [2], 72% in data set [3] and 82% in data set [6]. For the same compound, in data set [5], the Papp stood at 0.31 ×10⁻⁶ cm/s.

Take `CC1(C)Cc2c(c(C(=O)Nc3ccccc3C(F)(F)F)cc3nc(Nc4c(Cl)cccc4Cl)[nH]c23)O1`: the inhibition at 20 min, 10 µM at CYP2C9 worked out at 16%; at CYP1A2, 18%; at CYP3A4, 17%. Moreover, the figures for the IC50 on Prostaglandin E synthase [1], on Prostaglandin E synthase [4] and on Prostaglandin E synthase [7] were 4.9 nM, 506 nM and 5.2 nM, respectively. Further, on CYP2C19, the inhibition at 40 min, 10 µM worked out at 30%. The remaining at 1 h, 1 µM in data set [3] was 86%. Besides, the “inhibition (INH)” value at Cytochrome P450 2D6 was “Not Active”.

`CC1(C)Cc2c(c(C(=O)Nc3ccccc3C(F)(F)F)cc3nc(Nc4c(F)cccc4Cl)[nH]c23)O1`: the fraction unbound at 5 h, 10 µM in data set [8] and in [9] was less than 0.005 throughout. Besides, the inhibition at 20 min, 10 µM on CYP2C9 turned out to be 29%; on CYP1A2 it was 17%; at CYP3A4, 11%; at CYP2D6, 4%. Further, the half-maximal inhibitory concentration (IC50) came out at 5.1 nM on Prostaglandin E synthase [1], 536 nM at Prostaglandin E synthase [4] and 9.7 nM on Prostaglandin E synthase [7]. For the same compound, the inhibition at 40 min, 10 µM at CYP2C19 was found to be 46%. In addition, the remaining at 1 h, 1 µM in data set [3] came to 89%; in data set [6] it was 93%. In addition, in data set [5], the Papp stood at 0.12 ×10⁻⁶ cm/s.

`O=C(O)Cc1ccccc1Nc1c(Cl)cccc1Cl` [DICLOFENAC]: the inhibition in vivo at 10 mg/kg with Cavia porcellus was determined as 85%.

Consider `CC1(C)Cc2c(c(C(=O)Nc3c(F)cccc3F)cc3nc(Nc4c(Cl)cccc4Cl)[nH]c23)O1`, for which the inhibition at 20 min, 10 µM on CYP2C9 turned out to be 35%; at CYP1A2, 14%; on CYP3A4, 24%. Also, the IC50 on Prostaglandin E synthase [1] amounted to 6.4 nM; at Prostaglandin E synthase [4], 661 nM; at Prostaglandin E synthase [7], 15 nM. Moreover, the inhibition at 40 min, 10 µM on CYP2C19 is 41%. Also, the results for the remaining at 1 h, 1 µM in data set [3] and in data set [6] were 80% and 72%, respectively. Also, the “inhibition (INH)” value at Cytochrome P450 2D6 is given as “Not Active”.

The term inhibition denotes the drop in the measured response relative to a control, in per cent. What is called IC50 is the concentration that inhibits the measured activity by half. What is called Papp is the rate of passage across a membrane or cell layer, normalised by area and donor concentration. As usually defined, the inhibition in vivo is the percentage by which the read-out fell short of the control.
